Active and inactive are the calls of the source.

The target of series [1] is T1, Neutrophil elastase (Homo sapiens, UniProt P08246).
T1 sequence (P08246 whole entry): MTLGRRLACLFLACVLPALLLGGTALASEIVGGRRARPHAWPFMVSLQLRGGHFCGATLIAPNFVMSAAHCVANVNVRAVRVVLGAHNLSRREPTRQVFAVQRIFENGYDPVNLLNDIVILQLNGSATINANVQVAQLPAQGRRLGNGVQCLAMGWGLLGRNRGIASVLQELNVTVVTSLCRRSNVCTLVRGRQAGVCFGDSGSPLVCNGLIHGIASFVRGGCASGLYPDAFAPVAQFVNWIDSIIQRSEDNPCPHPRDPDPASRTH
As to the kind of experiment: Inhibition of human neutrophil elastase using chromogenic substrate (N-MeOSuc-Ala-Ala-Pro-Val-p-nitroanilide after 120 mins.

Series [2] is filed under the species Sus scrofa. In words: Inhibition of porcine pancreatic elastase using N-Suc-(L-Ala)3-p-nitroaniline at 50 to 500 uM. Particulars: TDE = time-dependent effect.
The species entered for series [3] is Sus scrofa. As to the kind of experiment: Inhibition of porcine pancreatic elastase using N-Suc-(L-Ala)3-p-nitroaniline.
For series [4], the species on record is Sus scrofa. In words: Inhibition of porcine pancreatic elastase using N-Suc-(L-Ala)3-p-nitroaniline assessed as remaining activity at 2.5 to 500 uM after 15 mins. In short, it runs like this:
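PPE (5 µM) with inhibitor 2.5–500 µM in pH 7.25 HEPES, 15 min incubation; aliquots assayed for remaining activity (vt/v0) versus [I]/[E]0 ratio to estimate equivalents needed for inactivation.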

The species entered for series [5] is Sus scrofa. In words: Inhibition of porcine pancreatic elastase using N-Suc-(L-Ala)3-p-nitroaniline at 300 molar excess. In short, it runs like this:
(§1)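 Pre-incubation of PPE with 300- or 600-fold molar excess of inhibitor; residual activity measured with N-Suc-(L-Ala)3-p-nitroanilide.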

Series [6] addresses T2, Cathepsin G (Homo sapiens, UniProt P08311).
T2 sequence (P08311 whole entry): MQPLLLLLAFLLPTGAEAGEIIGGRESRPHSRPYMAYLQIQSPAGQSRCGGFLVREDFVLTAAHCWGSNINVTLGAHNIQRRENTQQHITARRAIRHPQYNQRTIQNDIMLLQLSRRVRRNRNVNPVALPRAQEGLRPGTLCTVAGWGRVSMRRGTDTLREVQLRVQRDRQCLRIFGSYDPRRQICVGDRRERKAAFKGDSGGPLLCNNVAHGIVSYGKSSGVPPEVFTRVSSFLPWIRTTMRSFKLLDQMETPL
As to the kind of experiment: Inhibition of cathepsin G using Suc-Ala-Ala-Pro-Phe-p-nitroanilide as substrate after 30 mins.

For series [7], the species on record is Sus scrofa. As to the kind of experiment: Inhibition of porcine pancreatic elastase using N-Suc-(L-Ala)3-p-nitroaniline at 600 molar excess. In short, it runs like this:
as §1

The nature of series [8]: Half life of the compound in phosphate buffer at pH 7.4. In kind it is physicochemical. The essentials:
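Hydrolysis in phosphate buffer, pH 7.4, at 37 °C; half-life in min.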

Series [9] is described as follows: Drug degradation in CD3ONa/CD3OD solution assessed as 2-(methoxycarbonyloxy)propan-2-yl 4-methoxybenzoylcarbamate formation at room temperature for 15 mins by 1H-NMR analysis in the presence of sodium methoxide. It counts as physicochemical. Particulars: 0.25 h.
Series [10] can be described thus: Drug degradation in methanol assessed as methyl 4-methoxybenzoate formation at room temperature for 10 mins by TLC analysis in the presence of sodium methoxide. In kind it is physicochemical.
Series [11] can be described thus: Drug degradation in methanol assessed as 2-(methoxycarbonyloxy)propan-2-yl 4-methoxybenzoylcarbamate formation at room temperature for 10 mins by TLC analysis in the presence of sodium methoxide. In kind it is physicochemical.
A short description of series [12]: Drug degradation in CD3ONa/CD3OD solution assessed as methyl 4-methoxybenzoate formation at room temperature after 15 mins by 1H-NMR analysis in the presence of sodium methoxide. In kind it is physicochemical. To be noted: 0.25 h.

`COc1ccc(C(=O)N2C(=O)OC(C)C2=O)cc1` (stereo not drawn) returned an IC50 in [1] of over 500 µM. The inhibition entry in [2] is “tde”; in [3], “Dose-dependent effect”. Also, the Activity in [4] was under 20%.
Regarding `COc1ccc(N2C(=O)OC(C)(C)C2=O)cc1`, in series [5], the inhibition result was “inactive”. The IC50 in [1] is over 500 µM.
`CC1(C)OC(=O)N(Cc2ccccc2)C1=O`: the IC50 in series [1] came to 15.6 µM; in series [6], 2.1 µM. Moreover, the figures for the inhibition entry in series [2] and in series [3] were “tde” and “Dose-dependent effect”, respectively.
As for `COc1ccc(N2C(=O)OC(C)C2=O)cc1` (stereo not drawn), in series [7], the inhibition entry was “inactive”. This compound also showed an IC50 in [1] of over 500 µM.
As for `COc1ccc(C(=O)N2C(=O)OC(c3ccccc3)C2=O)cc1` (stereo not drawn), the IC50 in series [1] came out at 15.6 µM. For the same compound, the inhibition result in series [2] is “tde”; in series [3], “Dose-dependent effect”. Further, the Activity in series [4] was under 20%.
As for `CC1OC(=O)N(c2ccc([N+](=O)[O-])cc2)C1=O` (stereo not drawn), the inhibition entry in series [5] was “inactive”. This compound registered a half-life in [8] of 38.7 min. Further, in [1], the 50% inhibitory concentration (IC50) is over 500 µM.
Consider `COc1ccc(C(=O)N2C(=O)OC(C)(C)C2=O)cc1`, for which the Drug degradation result in series [9], in [10], in series [11] and in series [12] was “Active” each time. In [8], this compound registered a half-life of 16.7 min. Also, the figures for the IC50 in series [1] and in series [6] were 10.2 µM and 14.2 µM, respectively. The inhibition result in series [2] is “tde”; in series [3], “Dose-dependent effect”. The Activity in series [4] was under 20%.
`CC1(C)OC(=O)N(c2ccc([N+](=O)[O-])cc2)C1=O`: the inhibition entry in series [5] was “inactive”. This compound had an IC50 in series [1] of over 500 µM.
Regarding `Cc1ccc(S(=O)(=O)N2C(=O)OC(C)(C)C2=O)cc1`, the half-life in series [8] was 6.86 min. In series [1], this compound displayed a half-inhibitory concentration (IC50) of 2.6 µM. Moreover, the inhibition entry in series [2] was “tde”; in series [3], “Dose-dependent effect”. Further, in series [4], the Activity was under 20%.
Regarding `CC1OC(=O)N(Cc2ccccc2)C1=O` (stereo not drawn), the inhibition entry in [7] was “inactive”. The compound also gave an IC50 in [1] of over 500 µM.

What is called IC50 is the midpoint of a concentration-inhibition curve. A lower IC50 goes with greater potency. As a reminder, the half-life is the time needed for the level to fall by half in the phase considered. High values mean slow decline, low ones rapid decline.

Source of the values: ChEMBL document CHEMBL2029305, “N-Acyl and N-sulfonyloxazolidine-2,4-diones are pseudo-irreversible inhibitors of serine proteases” (Bioorg Med Chem Lett, 2012).
